From ChEMBL document CHEMBL3112463, “Synthesis and biological activity of polyalthenol and pentacyclindole analogues” (2014)

Experiments:
Type in all cases: functional
WiDr = test: Antiproliferative activity against human WiDr cells assessed as growth inhibition after 48 hrs by SRB assay
Outline: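 WiDr cells seeded at 20,000 cells/well after trypsinization into antibiotic-containing medium (trypan blue viability >97%). Culture at 37 °C, 5% CO₂ with foetal calf serum and 2 mM L-glutamine. Exposure to triplicate compound dilutions from DMSO stocks (0.25% v/v DMSO control) started day 1, lasting 48 h. Fixed with ice-cold 50% TCA, 60 min at 4 °C, then SRB, OD 492 nm background-subtracted.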

SW1573 = test: Antiproliferative activity against human SW1573 cells assessed as growth inhibition after 48 hrs by SRB assay; details: SW1573, 48 h
Outline: (§1)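 Cells maintained at 37 °C, 5% CO₂ in medium with foetal calf serum and 2 mM L-glutamine. Trypsinized into antibiotic medium, >97% viable by trypan blue, plated at 10,000 cells/well. Triplicate dilutions from DMSO stocks (0.25% v/v DMSO control) added on day 1 for 48 h. TCA fixation (50%, 4 °C, 60 min), SRB stain, OD 492 nm corrected for medium-only blank.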

A549 = test: Antiproliferative activity against human A549 cells assessed as growth inhibition after 48 hrs by SRB assay; details: A549, 48 h
Outline: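 Cells kept in medium with foetal calf serum and 2 mM L-glutamine at 37 °C, 5% CO₂. Trypsinized, resuspended in penicillin/streptomycin medium, >97% trypan blue viability, seeded at 10,000 cells/well. Compounds from DMSO stocks (0.25% v/v DMSO control), triplicate dilutions, added day 1 for 48 h. Fixed with cold 50% TCA for 60 min at 4 °C, then SRB staining, OD 492 nm, background corrected.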

HeLa = test: Antiproliferative activity against human HeLa cells assessed as growth inhibition after 48 hrs by SRB assay; outline: as §1
T47D = test: Antiproliferative activity against human T47D cells assessed as growth inhibition after 48 hrs by SRB assay
Outline: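 T-47D cells grown at 37 °C, 5% CO₂ in serum- and 2 mM L-glutamine-containing medium. Trypsinized, viability >97% by trypan blue, seeded at 15,000 cells/well. Compounds added day 1 in triplicate dilutions (DMSO vehicle 0.25% v/v as control) for 48 h. Cold 50% TCA fixation 60 min at 4 °C, SRB read at 492 nm with blank correction.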

[1] = Antiproliferative activity against human HBL100 cells assessed as growth inhibition after 48 hrs by SRB assay; details: HBL-100, 48 h; outline: as §1

GI50 (SW1573) [µM]	GI50 (A549) [µM]	GI50 (HeLa) [µM]	GI50 (T47D) [µM]	Compound	GI50 (WiDr) [µM]	GI50 [1] [µM]
45	40	25	31	COC(=O)[C@@]1(C)CC[C@@H]2C3=C1CC[C@@H](C)[C@]3(C)C[C@@H]1c3cc(Br)ccc3N[C@H]21	55	34
15	17	14	20	COC(=O)[C@@]1(C)CCC=C2[C@@H]1CC[C@@H](C)[C@]2(C)Cc1c[nH]c2ccc(C)cc12	22	18
12	15	10	16	COC(=O)[C@@]1(C)CCC=C2[C@@H]1CC[C@@H](C)[C@]2(C)Cc1c[nH]c2ccc(Br)cc12	20	16
11	16	11	17	COC(=O)[C@@]1(C)CCC=C2[C@@H]1CC[C@@H](C)[C@]2(C)Cc1c[nH]c2ccc(Cl)cc12	20	17
14	15	11	15	COC(=O)[C@@]1(C)CCC=C2[C@@H]1CC[C@@H](C)[C@]2(C)Cc1c[nH]c2ccc(C(F)(F)F)cc12	18	15
7.8	11	4.9	18	COC(=O)[C@@]1(C)CCC=C2[C@@H]1CC[C@@H](C)[C@]2(C)Cc1c[nH]c2c(C)cccc12	26	8
14	22	13	24	COC(=O)[C@@]1(C)CCC=C2[C@@H]1CC[C@@H](C)[C@]2(C)Cc1c[nH]c2c(Br)cccc12	32	18
14	22	14	24	COC(=O)[C@@]1(C)CCC=C2[C@@H]1CC[C@@H](C)[C@]2(C)Cc1c[nH]c2c(Cl)cccc12	31	19
14	15	11	17	COC(=O)[C@@]1(C)CCC=C2[C@@H]1CC[C@@H](C)[C@]2(C)Cc1c(C)[nH]c2ccccc12	19	14
18	26	17	31	COC(=O)[C@@]1(C)CCC=C2[C@@H]1CC[C@@H](C)[C@]2(C)Cc1c(C)[nH]c2ccc(C)cc12	28	25
14	17	12	17	COC(=O)[C@@]1(C)CCC=C2[C@@H]1CC[C@@H](C)[C@]2(C)Cc1c(C)[nH]c2ccc(Cl)cc12	18	15
12	15	11	15	COC(=O)[C@@]1(C)CCC=C2[C@@H]1CC[C@@H](C)[C@]2(C)Cc1c(C)[nH]c2ccc(F)cc12	17	14
15	16	12	21	COC(=O)[C@@]1(C)CCC=C2[C@@H]1CC[C@@H](C)[C@]2(C)Cc1c(C)[nH]c2ccc(OC)cc12	17	16
15	17	12	21	COC(=O)[C@@]1(C)CCC=C2[C@@H]1CC[C@@H](C)[C@]2(C)Cc1c(C)[nH]c2ccc(C(F)(F)F)cc12	21	16
15	14	14	19	COC(=O)[C@@]1(C)CCC=C2[C@@H]1CC[C@@H](C)[C@]2(C)Cc1c(C)[nH]c2c(C)cccc12	21	16
25	27	22	31	COC(=O)[C@@]1(C)CCC=C2[C@@H]1CC[C@@H](C)[C@]2(C)Cc1c(C)[nH]c2c(Br)cccc12	38	27
19	20	17	27	COC(=O)[C@@]1(C)CCC=C2[C@@H]1CC[C@@H](C)[C@]2(C)Cc1c(C)[nH]c2c(Cl)cccc12	29	22

GI50 (SW1573) [µM]	GI50 (A549) [µM]	GI50 (HeLa) [µM]	GI50 (T47D) [µM]	Compound	GI50 (WiDr) [µM]	GI50 [1] [µM]
13	13	6.9	15	COC(=O)[C@@]1(C)CCC=C2[C@@H]1CC[C@@H](C)[C@]2(C)Cc1c(/C=C/[N+](=O)[O-])[nH]c2ccccc12	21	16
> 100	> 100	> 100	> 100	COC(=O)[C@@]1(C)CCC=C2[C@@H]1CC[C@@H](C)[C@]2(C)Cc1c(C)n(C(c2ccccc2)c2ccccc2)c2ccc(Cl)cc12	> 100	> 100
13	9.1	5.5	13	Cc1c(C[C@]2(C)C3=CCC[C@](C)(C(=O)O)[C@H]3CC[C@H]2C)c2cc(Cl)ccc2n1C(c1ccccc1)c1ccccc1	16	13
30	39	19	35	COC(=O)[C@@]1(C)CC[C@@H]2C3=C1CC[C@@H](C)[C@]3(C)C[C@@H]1c3ccccc3N[C@H]21	50	78
23	27	18	23	COC(=O)[C@@]1(C)CC[C@@H]2C3=C1CC[C@@H](C)[C@]3(C)C[C@@H]1c3cc(C)ccc3N[C@H]21	32	15
38	35	23	28	COC(=O)[C@@]1(C)CC[C@@H]2C3=C1CC[C@@H](C)[C@]3(C)C[C@@H]1c3cc(Cl)ccc3N[C@H]21	48	28
27	25	20	27	COC(=O)[C@@]1(C)CC[C@@H]2C3=C1CC[C@@H](C)[C@]3(C)C[C@@H]1c3cc(F)ccc3N[C@H]21	32	18
25	22	20	19	COC(=O)[C@@]1(C)CC[C@@H]2C3=C1CC[C@@H](C)[C@]3(C)C[C@@H]1c3cc(OC)ccc3N[C@H]21	25	15
31	30	22	29	COC(=O)[C@@]1(C)CC[C@@H]2C3=C1CC[C@@H](C)[C@]3(C)C[C@@H]1c3cccc(C)c3N[C@H]21	43	32
44	42	22	37	COC(=O)[C@@]1(C)CC[C@@H]2C3=C1CC[C@@H](C)[C@]3(C)C[C@@H]1c3cccc(Br)c3N[C@H]21	54	40
49	54	31	50	COC(=O)[C@@]1(C)CC[C@@H]2C3=C1CC[C@@H](C)[C@]3(C)C[C@@H]1c3cccc(Cl)c3N[C@H]21	67	52
15	16	11	16	COC(=O)[C@@]1(C)CC[C@@H]2C3=C1CC[C@@H](C)[C@]3(C)Cc1c2[nH]c2ccc(C)cc12	19	11
12	17	14	21	COC(=O)[C@@]1(C)CC[C@@H]2C3=C1CC[C@@H](C)[C@]3(C)Cc1c2[nH]c2ccc(Br)cc12	22	16
16	16	12	23	COC(=O)[C@@]1(C)CC[C@@H]2C3=C1CC[C@@H](C)[C@]3(C)Cc1c2[nH]c2c(C)cccc12	22	13
26	35	18	31	COC(=O)[C@@]1(C)CC[C@@H]2C3=C1CC[C@@H](C)[C@]3(C)Cc1c2[nH]c2c(Br)cccc12	37	26
17	21	12	21	COC(=O)[C@@]1(C)CC[C@@H]2C3=C1CC[C@@H](C)[C@]3(C)Cc1c2[nH]c2c(Cl)cccc12	21	16
